From ChEMBL document CHEMBL1135628, “Potent and long-acting corticotropin releasing factor (CRF) receptor 2 selective peptide competitive antagonists” (J Med Chem, 2002) come the findings set out here.

Assay [1] has as its target Corticotropin-releasing factor receptor 2 (Mus musculus) (UniProt Q60748). As to the kind of experiment: Inhibition of recombinant mouse corticotropin releasing factor receptor 2 beta (CRF2beta) assayed using nonselective [125I]-labeled agonist [Tyr0,Glu1,Nle17]-sauvagine as radioligand.
Assay [2] has as its target T1, Corticotropin-releasing factor receptor 1 (Homo sapiens, UniProt P34998).
T1 sequence (P34998 whole entry): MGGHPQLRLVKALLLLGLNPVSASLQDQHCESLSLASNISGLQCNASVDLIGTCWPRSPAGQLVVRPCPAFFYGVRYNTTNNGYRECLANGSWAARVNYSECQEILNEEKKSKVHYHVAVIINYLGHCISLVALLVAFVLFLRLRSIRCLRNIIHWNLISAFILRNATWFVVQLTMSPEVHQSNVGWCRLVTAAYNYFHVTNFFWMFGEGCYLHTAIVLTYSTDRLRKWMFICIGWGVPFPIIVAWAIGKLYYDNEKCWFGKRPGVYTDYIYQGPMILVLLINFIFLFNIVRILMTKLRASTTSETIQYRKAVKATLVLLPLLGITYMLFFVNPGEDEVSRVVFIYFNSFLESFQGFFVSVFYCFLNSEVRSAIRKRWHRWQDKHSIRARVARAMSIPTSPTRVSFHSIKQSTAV
Nature of the assay: Inhibition of recombinant corticotropin releasing factor receptor 1 assayed using nonselective [125I]-labeled agonist [Tyr0,Glu1,Nle17]-sauvagine. In a few lines:
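Crude plasma membranes from stable CHO lines expressing hCRF1 or mCRF2β, stored in 10% sucrose at -80 °C. Incubated 90 min at room temperature, then washed and filtered. IC50 taken from one representative assay, repeated at least twice.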

Sequence of Corticotropin-releasing factor receptor 2 (Mus musculus) (Q60748 whole entry, looked up): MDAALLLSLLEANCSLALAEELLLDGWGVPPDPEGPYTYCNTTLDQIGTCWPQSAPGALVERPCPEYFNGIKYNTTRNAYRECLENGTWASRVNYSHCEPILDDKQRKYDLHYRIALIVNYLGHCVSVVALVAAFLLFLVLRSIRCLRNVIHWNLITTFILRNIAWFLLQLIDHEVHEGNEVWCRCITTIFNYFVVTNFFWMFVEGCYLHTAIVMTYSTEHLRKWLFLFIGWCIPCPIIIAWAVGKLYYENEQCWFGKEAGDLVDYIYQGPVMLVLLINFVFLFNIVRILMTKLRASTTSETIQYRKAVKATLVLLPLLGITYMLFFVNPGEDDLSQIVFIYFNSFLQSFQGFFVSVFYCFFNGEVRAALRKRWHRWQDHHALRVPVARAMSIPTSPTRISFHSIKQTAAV

In general, IC50 refers to the concentration at which inhibition is half-maximal. Consider `CCCC[C@H](NC(=O)[C@H](CCCCN)NC(=O)[C@H](CCCN=C(N)N)NC(=O)[C@H](CC(C)C)NC(=O)[C@](C)(CC(C)C)NC(=O)[C@H](Cc1c[nH]cn1)NC(=O)[C@@H](Cc1ccccc1)NC(=O)[C@H](CO)NC(=O)[C@H](CC(C)C)NC(=O)[C@H](CC(=O)O)NC(C)=O)C(=O)N[C@H](C(=O)N[C@@H](CCC(=O)O)C(=O)N[C@H](C(=O)N[C@@H](CCC(=O)O)C(=O)N[C@@H](CCCCN)C(=O)N[C@@H](CCC(N)=O)C(=O)N[C@@H](CCC(=O)O)C(=O)N[C@@H](CCCCN)C(=O)N[C@@H](CCC(=O)O)C(=O)N[C@@H](CCCCN)C(=O)N[C@@H](CCC(N)=O)C(=O)N[C@@H](CCC(N)=O)C(=O)N[C@H]1CCC(=O)NCCCC[C@@H](C(=O)N[C@@H](CCCN=C(N)N)C(=O)N[C@@H](CC(C)C)C(=O)N[C@@H](CC(C)C)C(=O)N[C@@H](CC(C)C)C(=O)N[C@@H](CC(=O)O)C(=O)N[C@@](C)(CC(C)C)C(=O)N[C@H](C(N)=O)[C@@H](C)CC)NC(=O)[C@H](CC(N)=O)NC(=O)[C@H](C)NC1=O)[C@@H](C)CC)[C@@H](C)CC`, for which the IC50 in assay [1] was 81 nM; in assay [2], over 500 nM.

In the case of `CCCC[C@H](NC(=O)[C@H](CCCCN)NC(=O)[C@H](CCCN=C(N)N)NC(=O)[C@H](CC(C)C)NC(=O)[C@](C)(CC(C)C)NC(=O)[C@H](Cc1c[nH]cn1)NC(=O)[C@@H](Cc1ccccc1)NC(=O)[C@H](CO)NC(=O)[C@H](CC(C)C)NC(=O)[C@H](CC(=O)O)NC(C)=O)C(=O)N[C@H](C(=O)N[C@@H](CCC(=O)O)C(=O)N[C@H](C(=O)N[C@@H](CCC(=O)O)C(=O)N[C@@H](CCCCN)C(=O)N[C@@H](CCC(N)=O)C(=O)N[C@@H](CCC(=O)O)C(=O)N[C@@H](CCCCN)C(=O)N[C@@H](CCC(=O)O)C(=O)N[C@@H](CCCCN)C(=O)N[C@@H](CCC(N)=O)C(=O)N[C@@H](CCC(N)=O)C(=O)N[C@@H](C)C(=O)N[C@@H](C)C(=O)N[C@@H](CCC(N)=O)C(=O)N[C@@H](CC(N)=O)C(=O)N[C@@H](CCCN=C(N)N)C(=O)N[C@@H](CCCCNC(C)=O)C(=O)N[C@@H](CC(C)C)C(=O)N[C@@H](CC(C)C)C(=O)N[C@@H](CC(=O)O)C(=O)N[C@@](C)(CC(C)C)C(=O)N[C@H](C(N)=O)[C@@H](C)CC)[C@@H](C)CC)[C@@H](C)CC`, the IC50 turned out to be 0.51 nM in assay [1] and 3.4 nM in assay [2].

Consider `CCCC[C@H](NC(=O)[C@H](CCCCN)NC(=O)[C@H](CCCN=C(N)N)NC(=O)[C@H](CC(C)C)NC(=O)[C@](C)(CC(C)C)NC(=O)[C@H](Cc1c[nH]cn1)NC(=O)[C@@H](Cc1ccccc1)NC(=O)[C@H](CO)NC(=O)[C@H](CC(C)C)NC(=O)[C@H](CC(=O)O)NC(C)=O)C(=O)N[C@H](C(=O)N[C@@H](CCC(=O)O)C(=O)N[C@H](C(=O)N[C@@H](CCC(=O)O)C(=O)N[C@@H](CCCCN)C(=O)N[C@@H](CCC(N)=O)C(=O)N[C@@H](CCC(=O)O)C(=O)N[C@@H](CCCCN)C(=O)N[C@@H](CCC(=O)O)C(=O)N[C@@H](CCCCN)C(=O)N[C@@H](CCC(N)=O)C(=O)N[C@@H](CCC(N)=O)C(=O)N[C@@H](C)C(=O)N[C@@H](C)C(=O)N[C@H]1CCC(=O)NCCCC[C@@H](C(=O)N[C@@H](CC(C)C)C(=O)N[C@@H](CC(C)C)C(=O)N[C@@H](CC(=O)O)C(=O)N[C@@](C)(CC(C)C)C(=O)N[C@H](C(N)=O)[C@@H](C)CC)NC(=O)[C@H](CCCN=C(N)N)NC(=O)[C@H](CC(N)=O)NC1=O)[C@@H](C)CC)[C@@H](C)CC`, for which the IC50 in assay [1] amounted to 0.61 nM; in assay [2] it was 5.9 nM.
